Bioassay records deposited in PubChem BioAssay by Broad Institute.
The list is not random: actives were taken first. Their share in the collection is about 5.9%.
Pf Dd2 inh: P. falciparum Dd2 growth inhibition | SYBR Green, 72 h; active compounds read low | activity change, % at 10 µM | 94,000 compounds, 2.3% hits | AID 1159554; in the data active = activity change below about -80%
IDH1 mut inh: inhibitors of human IDH1 R132H | IDH1 R132H reductase, diaphorase/resazurin fluorescence, 60 min | inhibition, % at 10 µM | 70,000 compounds, 0.18% hits; in the data active = inhibition above about 34%;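 also: 0% = DMSO and 100% = no enzyme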
KDM4C inh: KDM4C (human) demethylase inhibition | Q9H3R0 | GST-KDM4C 2-372, H3K9me3 peptide, LANCE TR-FRET | inhibition, % at 12.5 µM | 96,000 compounds, 0.15% hits | AID 720574;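 active = mean replicate inhibition above about 25%, with at least 55% of replicates also reaching it, limit read from the data, passing the limit was not always enough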
Target sequence (Q9H3R0 2-372 limits assumed): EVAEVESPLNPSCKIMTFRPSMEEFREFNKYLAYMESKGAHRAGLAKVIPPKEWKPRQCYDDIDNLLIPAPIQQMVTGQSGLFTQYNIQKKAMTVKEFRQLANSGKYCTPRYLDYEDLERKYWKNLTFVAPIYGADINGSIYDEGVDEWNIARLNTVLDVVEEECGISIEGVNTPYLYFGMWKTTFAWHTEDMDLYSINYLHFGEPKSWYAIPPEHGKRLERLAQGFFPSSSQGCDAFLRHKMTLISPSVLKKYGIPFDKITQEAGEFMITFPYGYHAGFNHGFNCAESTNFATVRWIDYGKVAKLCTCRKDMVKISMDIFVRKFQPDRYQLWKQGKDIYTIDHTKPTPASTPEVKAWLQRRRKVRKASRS
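Test system – GST-tagged GASC-1 (JMJD2C) catalytic fragment, aa 2-372 · Medium – HEPES buffer, pH 7.5, plus ascorbate · Reagent – H3K9me3 peptide with Fe(II)/2OG · Compound – one test concentration per compound · Timing – 30 min reaction, 60 min detection, RT · Technique – TR-FRET with Eu antibody and ULight streptavidin, EDTA stop · Read-out basis – inhibition from TR-FRET ratio decrease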
Tcruzi prolif: blocks T. cruzi growth in NIH3T3 culture; T. cruzi beta-gal in NIH3T3, GalScreen luminescence, 90 h; inhibition, % at 8.34 µM; 77,000 compounds, 5.9% hits;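 active = mean inhibition above about 93%, with at least 55% of replicates each passing it, limit read from the data, passing the limit was not always enough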
Numbers without * were called inactive; . = no result shown; ! = not active in a repeat.

SMILES	Pf Dd2 inh	IDH1 mut inh	KDM4C inh	Tcruzi prolif
COc1ccc2c3c(n(C)c2c1)[C@H](CO)N(Cc1ccc(Cl)cc1)CC31CCN(CC2CC2)CC1	-88*	.	4	.
COc1ccc2c3c(n(C)c2c1)[C@H](CO)N(C(=O)C1CCC1)CC31CCN(C(=O)Nc2cccc(F)c2)CC1	-64	.	0	.
Cc1noc(C)c1NC(=O)N(C)C[C@H]1Oc2c(NC(=O)Nc3ccc(C(F)(F)F)cc3)cccc2C(=O)N([C@@H](C)CO)C[C@H]1C	-86*	-1	1	90
CN(CC(=O)Nc1ccccc1-c1ccccc1)S(=O)(=O)c1cc(Cl)ccc1Cl	.	0	.	.
CCCc1cn(CC[C@H]2CC[C@H](NS(=O)(=O)c3ccc(-c4ccccc4)cc3)[C@@H](CO)O2)nn1	-89*	-1	-1	-32
O=C(CSc1nc(O)c(-c2ccccc2)c(=O)[nH]1)N(c1ccccc1)c1ccccc1	.	0	.	.
Cc1cc(C(=O)Oc2c(C)cc(C(=O)O)c(O)c2C)c(O)c(C)c1O	.	0	.	.
CCCN1[C@H](CO)[C@H](c2ccc(C3=CCCC3)cc2)[C@H]1CN(C(C)=O)C1CCCC1	-95*	.	0	.
C[C@@H]1CN([C@@H](C)CO)C(=O)c2c(c3ccccc3n2C)-c2ccccc2CO[C@H]1CN(C)C(=O)Nc1ccccc1C(F)(F)F	-90*	.	1	.
C[C@H](CO)N1C[C@H](C)[C@H](CN(C)C(=O)Nc2cccc3ccccc23)Oc2ccc(NC(=O)Cc3cn(C)c4ccccc34)cc2CC1=O	-85*	-24	-1	43
C[C@@H]1CCCCO[C@H](CN(C)Cc2ccc3c(c2)OCO3)[C@@H](C)CN([C@@H](C)CO)C(=O)c2cc(NC(=O)Nc3cccc4ccccc34)ccc2O1	-88*	2	-2	69
C[C@H](CO)N1C[C@H](C)[C@@H](CN(C)Cc2ccc(C(=O)Nc3ccccc3N)cc2)Oc2c(NC(=O)Nc3ccccc3)cccc2C1=O	-86*	.	0	87
O=C(CSc1nnc(-c2ccc([N+](=O)[O-])cc2)n1-c1ccccc1)Nc1ccccc1Cl	.	0	.	.
C[C@@H]1CCCCO[C@H](CN(C)Cc2ccccc2)[C@@H](C)CN([C@H](C)CO)C(=O)c2cc(NC(=O)CCCCCC(=O)Nc3ccccc3N)ccc2O1	-83*	.	-1	.
C[C@H]1CN([C@@H](C)CO)S(=O)(=O)c2ccc(C3=CCCCC3)cc2O[C@@H]1CN(C)C(=O)Cc1ccccc1	-47	0	-3	79
CC(=O)N1CCCCN2[C@@H](CO)[C@@H](c3ccc(C#Cc4ccccc4F)cc3)[C@@H]2C1	19	.	-1	60
O=C(CSc1nc2[nH]ncc2c(=O)n1-c1ccccc1)Nc1nsc(-c2ccccc2)n1	.	0	.	.
CCOC(=O)CSc1nc2c(c(=O)n1-c1ccccc1OC)C1(CCCC1)Cc1ccccc1-2	.	0	.	.
Cc1ccc(NC(=O)CC2NC3CCCCC3NC2=O)cc1C (stereo not given)	.	0	.	.
Cc1ccc(S(=O)(=O)N(C)C[C@H]2OCCCC[C@H](C)Oc3ccc(NC(=O)Nc4ccc(C(F)(F)F)cc4)cc3C(=O)N([C@@H](C)CO)C[C@H]2C)cc1	-66	.	-2	.
C[C@H](CO)N1C[C@H](C)[C@@H](CN(C)Cc2ccc(C(F)(F)F)cc2)Oc2ccc(NC(=O)Nc3ccccc3)cc2C1=O	-79	.	1	51
C[C@@H]1CN([C@@H](C)CO)S(=O)(=O)c2ccc(-c3cccc(C#N)c3)cc2O[C@H]1CN(C)C(=O)c1ccccc1	-54	0	0	67
O=C(CCCCC(=O)N/N=C/c1c(F)c(F)c(F)c(F)c1F)NO	.	0	.	.
CO[C@@H]1CN(C)C(=O)c2cc(NC(=O)Nc3ccc(Cl)c(Cl)c3)ccc2OC[C@@H](C)NC[C@@H]1C	-86*	.	-2	-58
C[C@H]1CN([C@@H](C)CO)C(=O)c2cc(/C=C/c3ccccc3)cnc2O[C@H]1CN(C)C(=O)c1cccc(F)c1	-62	0	.	107
SMILES	Pf Dd2 inh	IDH1 mut inh	KDM4C inh	Tcruzi prolif
COc1ccc(S(=O)(=O)N(C)C[C@H]2Oc3cc(C#CC4CCCCC4)ccc3S(=O)(=O)N([C@H](C)CO)C[C@@H]2C)cc1	-85*	.	1	83
CN1c2ccc(C#Cc3cccnc3)cc2[C@@H]2[C@@H](CCN2S(=O)(=O)c2ccccc2F)[C@@H]1CO	-88*	.	-1	101
CCC(=O)N1CC[C@@H]2[C@H]1c1cc(-c3cccc(F)c3)ccc1N(C)[C@H]2CO	-2	.	1	62
Cc1ccc(S(=O)(=O)N(C)C[C@@H]2OCCCC[C@H](C)Oc3ccc(NC(=O)Nc4ccc(F)cc4)cc3C(=O)N([C@H](C)CO)C[C@H]2C)cc1	-82*	-1	.	.
COc1ccc(S(=O)(=O)Nc2ccc3c(c2)CC(=O)N([C@@H](C)CO)C[C@H](C)[C@H](CN(C)S(=O)(=O)c2ccc(OC)cc2)O3)cc1	-86*	-3	-5	3
OC[C@@H]1[C@H](c2ccc(C3=CCCCC3)cc2)[C@@H](CNC2CCCC2)N1CC1CC1	-92*	.	4	.
C[C@@H]1CN([C@H](C)CO)C(=O)c2ccccc2-c2ccccc2CO[C@@H]1CN(C)Cc1ccc(C(F)(F)F)cc1	-87*	.	-1	.
C[C@@H]1CN([C@@H](C)CO)C(=O)c2cccc(NC(=O)Nc3cccc4ccccc34)c2O[C@@H]1CN(C)Cc1ccc(C(=O)Nc2ccccc2N)cc1	-92*	.	-2	.
COc1ccc(CCNC(=O)c2cc3cc(Br)cc(OC)c3oc2=O)cc1OC	.	0	.	.
Cc1ccc(S(=O)(=O)Nc2ccc3c(c2)C(=O)N([C@@H](C)CO)C[C@H](C)[C@@H](CN(C)S(=O)(=O)c2ccc(F)cc2)OCCCC[C@H](C)O3)cc1	-79	0	1	.
O=C(C[C@H]1CC[C@H]2[C@@H](COC[C@@H](O)CN2C(=O)Nc2cccc(Cl)c2)O1)N1CCCCC1	6	.	2	13
C[C@@H]1CN([C@@H](C)CO)C(=O)c2cccc(NC(=O)CCCCCC(=O)Nc3ccccc3N)c2O[C@H]1CN(C)Cc1ccc2c(c1)OCO2	-88*	0	0	.
COc1ccc(S(=O)(=O)N(C)C[C@@H]2OCCCC[C@H](C)Oc3ccc(NC(=O)Cc4ccccc4)cc3C(=O)N([C@H](C)CO)C[C@H]2C)cc1	-84*	0	-5	98
C=CCn1c(SCC(N)=O)nnc1-c1ccc(Br)cc1	.	0	.	.
O=C(CCCCCCC(=O)N/N=C/c1cc(O)ccc1[N+](=O)[O-])NO	.	0	.	.
C[C@@H]1CN([C@@H](C)CO)C(=O)c2cc(NC(=O)c3ccccc3)ccc2O[C@@H](C)CCCCO[C@H]1CN(C)Cc1ccc(C(F)(F)F)cc1	-84*	-1	-1	69
C[C@H](CO)N1C[C@H](C)[C@H](CN(C)C(=O)C2CCC2)Oc2cc(-c3ccncc3)ccc2S1(=O)=O	-30	.	3	85
